From the RNAGym collection of RNA variant scans (doi:10.1126/science.aae0568)
This sample holds only a part of the variants without activity.

B1: tRNA (parent)
chain: GUUCCGUUGGCGUAAUGGUAACGCGUCUCCCUCCUAAGGAGAAGACUGCGGGUUCGAGUCCCGUACGGAACG

Variants of: B1
Experiment: yeast fitness relative to wild type (ratio to wild type); higher = fitter; tRNA-Arg(CCU), competitive growth, 37 C, YPD
Summary of the method: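 Amplicons of the tRNA-Arg(CCU) gene were sequenced, 100-nucleotide paired-end, from the start population and from each end population of a pooled yeast competition. The competition, in six parallel replicates, lasted 24 hours in YPD at 37°C. Fitness relative to wild type was calculated from changes in genotype frequencies. Genotypes had to have ≥ 100 starting reads, and estimates < 0.5 were set to 0.5.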

| Variant | yeast fitness |
| --- | --- |
| G9A A15G | 0.884 |
| U8C G17C G58C | ≤ 0.5 |
| G9A A37G | 0.795 |
| G9A A43G U59A A69G | ≤ 0.5 |
| U8C U19A C31A G41C A45G G50C C62U | ≤ 0.5 |
| U8C C31A A42G A43G G68C | 0.559 |
| U8G C34U C66G | ≤ 0.5 |
| U8C C29A A37G | 0.616 |
| U8C U13C U47C A65G | ≤ 0.5 |
| U8C U32G C49G | ≤ 0.5 |
| U8G A15U A20C A69C | ≤ 0.5 |
| U8C C55U G63A | 0.552 |
| G9A A21U C24G U28A C60G A70C | ≤ 0.5 |
| G9A A20U C22G | 0.53 |
| U8C G23A C30U C55A | ≤ 0.5 |
| U8C G23U A42G C60A | ≤ 0.5 |
| G9A A42G C62A | ≤ 0.5 |
| U8G C55U | 0.569 |
| U8G A45U G50A A69C | ≤ 0.5 |
| U8G C29U G50C U59A | ≤ 0.5 |
| U8C G44A | 1.01 |
| G9A A36U G39A G52C | ≤ 0.5 |
| U8C C30G C46A U47G C49A G52A G58C U64G A65G | ≤ 0.5 |
| G9A A57C | 0.591 |

| Variant | yeast fitness |
| --- | --- |
| U8G G41C | 0.657 |
| U8G G41A | 0.642 |
| G9A A40C G68A | ≤ 0.5 |
| U8C C55A | 0.739 |
| G9A A21U G44A C55G | 0.584 |
| U8C C30G C31G C55U | ≤ 0.5 |
| U8G G12A U32A G50C G52C C55U | ≤ 0.5 |
| U8G G10C U13G C55G U59A | ≤ 0.5 |
| U8C G67A | 0.85 |
| U8C G67C | 0.953 |
| U8G C24U | 0.626 |
| G9A A45C C49U | 0.643 |
| U8G A21C A43U U59A G63A | ≤ 0.5 |
| U8C U19G C22U C31U A40U G67A | 0.53 |
| G9A A21G U59A | 0.731 |
| U8C G51A C62A | ≤ 0.5 |
| U8C G51A | 0.817 |
| U8G G10C A20G | ≤ 0.5 |
| U8G A21C G50A G56A | ≤ 0.5 |
| U8C G10A A40G | 0.551 |
| U8C G18A | 0.686 |
| U8G C11U U16C A42U | 0.749 |
| U8G U35C A57C | ≤ 0.5 |
| U8G G48A | 0.531 |

| Variant | yeast fitness |
| --- | --- |
| U8C C27U U32A C66U G67C | ≤ 0.5 |
| U8C C61A A65U | ≤ 0.5 |
| U8C C29A | 0.664 |
| U8C C29U | 0.937 |
| U8C G12A C29G U47C | ≤ 0.5 |
| G9A A21G C33A C62U G63C A70C | ≤ 0.5 |
| U8C U26A | 0.884 |
| U8C C33U A36C A43G A57U | ≤ 0.5 |
| U8C G38C U64A C66U | ≤ 0.5 |
| U8G U26A A40G A43C C55G C60A | ≤ 0.5 |
| G9A A40U A65U | 0.718 |
| U8G | 0.711 |
| U8G U35G A70C | 0.536 |
| U8C G9C C49U G68U | ≤ 0.5 |
| U8G A37U C66U | ≤ 0.5 |
| U8C G12A A45U G48A | ≤ 0.5 |
| U8G G17A G56C | ≤ 0.5 |
| U8C G38C C49U C62U A69U | 0.568 |
| G9A A37G A57U C66U | ≤ 0.5 |
| U8G U26A A43C | 0.55 |
| U8C C46U G52A | ≤ 0.5 |
| U8G A43C C61U | ≤ 0.5 |
| G9A A15U A20G G44C C61U | ≤ 0.5 |
| G9A A70G | 1.06 |

| Variant | yeast fitness |
| --- | --- |
| G9A A40C C49U | 0.713 |
| U8G C27A C61A | ≤ 0.5 |
| U8C U28A | 0.901 |
| U8G G12A U13G C22G C24G A36G A37C A57U G68C | 0.589 |
| U8G G17A A70C | ≤ 0.5 |
| U8C U13A C29A C31G | ≤ 0.5 |
| U8C U13A A65G | 0.716 |
| U8C C29A C34G A36G A37G A40C U47A U64C | ≤ 0.5 |
| U8G G17A C24G G58C | ≤ 0.5 |
| U8G G12A G50C G52C C55U C62U A70C | ≤ 0.5 |
| U8C U16C C61G A69C | ≤ 0.5 |
| U8C C49U C61A | ≤ 0.5 |
| U8G U13A A43G U53A G68A | ≤ 0.5 |
| U8C G23A C34A A42U C46A A57C | ≤ 0.5 |
| U8C U13A C22G C24G A36U A40C G51C | ≤ 0.5 |
| G9A A14G C22U C31A C34U A36C A45C C61U U64A | 0.546 |
| U8C U26C A37U A57G | ≤ 0.5 |
| U8C G12A G18A A45C | ≤ 0.5 |
| U8C G25C C33A | ≤ 0.5 |
| U8G A20G U47G A57G | 0.654 |
| U8G C11U | 0.646 |
| U8G C24G C33G A36U C49G C62G C66G A69C | 0.602 |
| U8C U32C C46G G67C | ≤ 0.5 |
| U8G G12A A37C A43U C66A A70C | 0.597 |

| Variant | yeast fitness |
| --- | --- |
| U8G U28A C34A C66A | ≤ 0.5 |
| U8C C30G C31G U54C C61G | ≤ 0.5 |
| U8C G9A A42G | 0.514 |
| G9A A14G C29U U32A A43U | ≤ 0.5 |
| U8G U47G C49A A69U | ≤ 0.5 |
| U8C G18C A21C U47A G48C U54G A65C | ≤ 0.5 |
| U8G U32C C66U | ≤ 0.5 |
| U8C U16C A69C | 0.709 |
| U8C G39C U47C C60A C61G A69U | ≤ 0.5 |
| U8C G17A | 0.711 |
| G9A A21G U32G G39C G52C | ≤ 0.5 |
| G9A A14C C22G A45C G51C U64C | ≤ 0.5 |
| U8G C60G C61A | 0.597 |
| U8G A21U G56A | ≤ 0.5 |
| U8C C34A C61G G68C | ≤ 0.5 |
| U8G G51A | ≤ 0.5 |
| U8C G9A U13G C62U | ≤ 0.5 |
| U8C G18A A45U G67C | 0.552 |
| U8G C60G | ≤ 0.5 |
| U8G C34G C55A C66U | ≤ 0.5 |
| U8G C46G G52A | ≤ 0.5 |
| U8C U16C | 0.861 |
| U8C G12A G63A | ≤ 0.5 |
| G9A A45U G48A G56A | 0.701 |

| Variant | yeast fitness |
| --- | --- |
| G9A A21C C27A A37G A45C | ≤ 0.5 |
| U8G U26A A43C C49U C55G C60A | ≤ 0.5 |
| G9A A20G A21U | 0.57 |
| U8G A21U C27G A65C | ≤ 0.5 |
| U8C G10C C46U C66U | ≤ 0.5 |
| U8G U26C C60U | ≤ 0.5 |
| U8C G9A A20C G68C | 0.527 |
| U8C G51C G58C | ≤ 0.5 |
| U8G A70U | 0.59 |
| U8C G18C C27A C33U A65C A69C | ≤ 0.5 |
| U8G C24G U59A C60A | ≤ 0.5 |
| U8G A20G C60G C61A | ≤ 0.5 |
| U8G C29A A37U C49A | ≤ 0.5 |
| G9A A40C A70U | 0.74 |
| G9A A21U C34G G39A C55U C61G | ≤ 0.5 |
| G9A A21U G48C C55A C66G G67C | ≤ 0.5 |
| U8C G50A A69U | 0.804 |
| U8C C27U C31A C55A G56A | 0.579 |
| U8C U28G C30G A40C A42U | 0.54 |
| G9A A21G C29G C31A C34G | ≤ 0.5 |
| U8G A40U G52A A69U | ≤ 0.5 |
| U8C G10C A15C A43C | ≤ 0.5 |
| U8C C27U U28G C33G A36G | ≤ 0.5 |
| U8G C24A C30G A40G U47G C55U C66U A70C | ≤ 0.5 |

| Variant | yeast fitness |
| --- | --- |
| G9A A21G A40G A43C U54A | ≤ 0.5 |
| U8C U54G U64A | 0.543 |
| U8C C30A C31U U54C | ≤ 0.5 |
| U8C U13A C24U C29G C33A U47A C55U A65C A69G | ≤ 0.5 |
| U8C C34G | 0.574 |
| U8G U28A C34G G39C A57G C66U | ≤ 0.5 |
| U8C G25A A37C G68U | ≤ 0.5 |
| U8G G25C G41C | 0.644 |
| U8C G10A U35A | ≤ 0.5 |
| G9A A21C C22A C66U | ≤ 0.5 |
| U8C C29U U35G C62U | ≤ 0.5 |
| U8G A14U U16C A40U G48C | ≤ 0.5 |
| U8G G9C G68A | ≤ 0.5 |
| U8G G10C U19A C22U C55G | ≤ 0.5 |
| U8C C46U C49G | 0.701 |
| U8C G12A C31G A40C A45C G48C | ≤ 0.5 |
| U8C C29A C34G A36G A40C G41A U47A U64C | ≤ 0.5 |
| U8C C31U | 1.07 |
| U8C U16C A65G | 0.707 |
| U8C G48C G63C A70C | ≤ 0.5 |
| G9A A36C A40C A45C | ≤ 0.5 |
| U8G C46A C55A | ≤ 0.5 |
| U8G C55A C66U | ≤ 0.5 |
